Calls of active or inactive are those of the source. The rule behind the calls is not given here.
How the values were obtained:
[1] = test system: Mycobacterium tuberculosis; assay: Binding affinity to Mycobacterium tuberculosis CYP124A1 assessed as type 1 binding mode at 0.05 to 0.2 uM by UV-visible spectrophotometry
Procedure, shortened: (§1)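 Spectral titration of each P450 with steroid solubilised in methyl β-cyclodextrin. Ligand-induced low-spin/high-spin shifts were followed in the Soret region and at ~650 nm to assign binding type. Absolute spectra of the P450–steroid complexes were also examined.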

[2] = target: T1, Steroid C26-monooxygenase (Mycobacterium tuberculosis, UniProt P9WPP1); assay: Binding affinity to Mycobacterium tuberculosis CYP125A1 assessed as type 1 binding mode at 0.05 to 0.2 uM by UV-visible spectrophotometry; procedure, shortened: as §1
T1 sequence (P9WPP1 whole entry): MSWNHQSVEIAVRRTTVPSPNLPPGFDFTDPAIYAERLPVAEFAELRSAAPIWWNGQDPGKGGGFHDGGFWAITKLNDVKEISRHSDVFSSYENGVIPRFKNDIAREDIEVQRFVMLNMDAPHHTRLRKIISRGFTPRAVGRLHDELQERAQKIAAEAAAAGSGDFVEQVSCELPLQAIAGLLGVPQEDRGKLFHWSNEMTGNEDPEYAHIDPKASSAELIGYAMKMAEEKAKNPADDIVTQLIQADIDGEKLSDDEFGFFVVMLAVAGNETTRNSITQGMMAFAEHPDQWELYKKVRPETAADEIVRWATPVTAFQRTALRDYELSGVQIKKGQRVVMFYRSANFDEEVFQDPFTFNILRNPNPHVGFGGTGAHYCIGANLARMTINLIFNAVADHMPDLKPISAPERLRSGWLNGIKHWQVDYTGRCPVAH

[3] = test system: Mycobacterium tuberculosis; assay: Binding affinity to Mycobacterium tuberculosis CYP142A1 assessed as type 1 binding mode at 0.05 to 0.2 uM by UV-visible spectrophotometry; procedure, shortened: as §1
[4] = test system: Mycobacterium tuberculosis; assay: Activity of Mycobacterium tuberculosis CYP124A1 assessed as apparent turnover number at 50 uM incubated for 1 hr at 25 degC by GC-MS method
Procedure, shortened: (§2)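 Each P450 (250 nM) was incubated with 50 μM substrate, 5 μg catalase, 50 μg/mL ferredoxin, 0.16 U/mL ferredoxin-NADP+ reductase, and an NADPH-regenerating system (1 mM glucose-6-phosphate, 2.4 U/mL G6P dehydrogenase, 5 mM MgCl2, 800 μM NADP+). Buffer was 50 mM potassium phosphate pH 7.5, 25 °C, 1 h. Quenched with HCl, extracted into hexanes, TMS-derivatised, GC-MS. Controls lacked P450 or NADPH.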

[5] = target: T1, Steroid C26-monooxygenase; assay: Activity of Mycobacterium tuberculosis CYP125A1 assessed as apparent turnover number at 50 uM incubated for 1 hr at 25 degC by GC-MS method; procedure, shortened: as §2
[6] = test system: Mycobacterium tuberculosis; assay: Activity of Mycobacterium tuberculosis CYP142A1 assessed as apparent turnover number at 50 uM incubated for 1 hr at 25 degC by GC-MS method; procedure, shortened: as §2
[7] = test system: Mycobacterium tuberculosis; assay: Activity of Mycobacterium tuberculosis CYP124A1 assessed as relative apparent turnover number at 50 uM incubated for 1 hr at 25 degC by GC-MS method relative to cholesterol
[8] = target: T1, Steroid C26-monooxygenase; assay: Activity of Mycobacterium tuberculosis CYP125A1 assessed as relative apparent turnover number at 50 uM incubated for 1 hr at 25 degC by GC-MS method relative to cholesterol
[9] = test system: Mycobacterium tuberculosis; assay: Activity of Mycobacterium tuberculosis CYP142A1 assessed as relative apparent turnover number at 50 uM incubated for 1 hr at 25 degC by GC-MS method relative to cholesterol
[10] = target: T1, Steroid C26-monooxygenase; assay: Binding affinity to Mycobacterium tuberculosis CYP125A1 assessed as type 1a binding mode at > 0.05 to 0.2 uM by UV-visible spectrophotometry; procedure, shortened: as §1
[11] = Binding affinity to Mycobacterium tuberculosis CYP124A1 by UV-visible spectrophotometry; settings: read-out: Kd(app); procedure, shortened: as §1
[12] = target: T1, Steroid C26-monooxygenase; assay: Binding affinity to Mycobacterium tuberculosis CYP125A1 by UV-visible spectrophotometry; settings: read-out: Kd(app); procedure, shortened: as §1
[13] = test system: Mycobacterium tuberculosis; assay: Time dependent inhibition of Mycobacterium tuberculosis CYP124A1 at 50 uM incubated up to 3 hrs by HPLC
Procedure, shortened: (§3)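 P450 (5 μM) was pre-incubated with 50 μM test sterol in 50 mM potassium phosphate pH 7.5 with ferredoxin, reductase, catalase and NADPH-regenerating system. Controls received MβCD vehicle only. Aliquots taken over time were diluted twenty-fold into buffer with 50 μM cholest-4-en-3-one, spinach ferredoxin, reductase and 1 mM NADPH, run 10 min at 25 °C, and analysed by HPLC. Residual activity = % of control.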

[14] = test system: Mycobacterium tuberculosis; assay: Time dependent inhibition of Mycobacterium tuberculosis CYP142A1 at 50 uM incubated up to 3 hrs by HPLC; procedure, shortened: as §3
[15] = test system: Mycobacterium tuberculosis; assay: Activity of Mycobacterium tuberculosis CYP124A1 assessed as compound oxidation at 50 uM incubated for 1 hr at 25 degC by GC-MS method; procedure, shortened: as §2
[16] = test system: Mycobacterium tuberculosis; assay: Activity of Mycobacterium tuberculosis CYP142A1 assessed as compound oxidation at 50 uM incubated for 1 hr at 25 degC by GC-MS method; procedure, shortened: as §2

SMILES | Activity [1] | Activity [2] | Activity [3] | Kcat(app) [4] [s⁻¹] | Kcat(app) [5] [s⁻¹] | Kcat(app) [6] [s⁻¹] | Activity [8] [%] | Activity [9] [%] | Activity [15] | Activity [16] | further results
CCCCC[C@@H](C)[C@H]1CC[C@H]2[C@@H]3CC=C4C[C@@H](O)CC[C@]4(C)[C@H]3CC[C@]12C | Active | Active | Active | 0.0117 | 0.085 | 0.0317 | 18 | 11.7 | – | – | Activity [7]: 48.6%
CSCCC[C@@H](C)[C@H]1CC[C@H]2[C@@H]3CC=C4C[C@@H](O)CC[C@]4(C)[C@H]3CC[C@]12C | Active | – | Active | – | – | – | – | – | – | – | Activity [10]: Active
C=C(C)CCC[C@@H](C)[C@H]1CC[C@H]2[C@@H]3CC=C4C[C@@H](O)CC[C@]4(C)[C@H]3CC[C@]12C | Active | – | Active | 0.00667 | 0.178 | 0.0183 | 37 | 6.7 | – | – | Kd [11]: 150 nM; Kd [12]: 250 nM; Activity [10]: Active; Activity [7]: 26.2%
C=CCCC[C@@H](C)[C@H]1CC[C@H]2[C@@H]3CC=C4C[C@@H](O)CC[C@]4(C)[C@H]3CC[C@]12C | Active | Active | Active | 0.0005 | 0.0367 | 0.0183 | 8 | 6.7 | – | – | Activity [7]: 1.9%; inhibition [13]: inactive; inhibition [14]: inactive
C[C@H](CCCBr)[C@H]1CC[C@H]2[C@@H]3CC=C4C[C@@H](O)CC[C@]4(C)[C@H]3CC[C@]12C | Active | – | Active | – | – | – | – | – | – | – | Activity [10]: Active
C=C(C)CCC[C@@H](C)[C@H]1CC[C@H]2[C@@H]3CCC4=CC(=O)CC[C@]4(C)[C@H]3CC[C@]12C | – | – | – | – | – | – | – | – | Active | Active | –
C=CCCC[C@@H](C)[C@H]1CC[C@H]2[C@@H]3CCC4=CC(=O)CC[C@]4(C)[C@H]3CC[C@]12C | – | – | – | – | – | – | – | – | Active | Active | –
CC(C)=CCC[C@@H](C)[C@H]1CC[C@@]2(C)C3=C(CC[C@]12C)[C@@]1(C)CCC(=O)C(C)(C)[C@@H]1CC3 | – | – | – | – | – | – | – | – | Active | Active | –
CC(C)=CCC[C@@H](C)[C@H]1CC[C@H]2[C@@H]3CCC4=CC(=O)CC[C@]4(C)[C@H]3CC[C@]12C | – | – | – | – | – | – | – | – | Active | Active | –
CC(C)CCC[C@@H](C)[C@H]1CC[C@H]2[C@@H]3CC[C@@H]4CC(=O)CC[C@]4(C)[C@H]3CC[C@]12C | – | – | – | – | – | – | – | – | Active | Active | –
CCCCC[C@@H](C)[C@H]1CC[C@H]2[C@@H]3CCC4=CC(=O)CC[C@]4(C)[C@H]3CC[C@]12C | – | – | – | – | – | – | – | – | Active | Active | –
CSCCC[C@@H](C)[C@H]1CC[C@H]2[C@@H]3CCC4=CC(=O)CC[C@]4(C)[C@H]3CC[C@]12C | – | – | – | – | – | – | – | – | Active | Active | –
C[C@H](CCCBr)[C@H]1CC[C@H]2[C@@H]3CCC4=CC(=O)CC[C@]4(C)[C@H]3CC[C@]12C | – | – | – | – | – | – | – | – | Active | Active | –
CCC(C)CCC[C@@H](C)[C@H]1CC[C@H]2[C@@H]3CC=C4C[C@@H](O)CC[C@]4(C)[C@H]3CC[C@]12C (mixture of isomers) | Active | Active | Active | – | 0.317 | 0.163 | 68.1 | 58.7 | – | – | –
CC(Cl)CCC[C@@H](C)[C@H]1CC[C@H]2[C@@H]3CC=C4C[C@@H](O)CC[C@]4(C)[C@H]3CC[C@]12C (mixture of isomers) | Active | Active | Active | 0.0075 | 0.122 | 0.15 | 26 | 53.7 | – | – | Activity [7]: 29.8%
CC(Br)CCC[C@@H](C)[C@H]1CC[C@H]2[C@@H]3CC=C4C[C@@H](O)CC[C@]4(C)[C@H]3CC[C@]12C (mixture of isomers) | Active | Active | Active | 0.0168 | 0.3037 | 0.299 | 65.1 | 107 | – | – | Activity [7]: 67.3%
CC(Br)CCC[C@@H](C)[C@H]1CC[C@H]2[C@@H]3CCC4=CC(=O)CC[C@]4(C)[C@H]3CC[C@]12C (mixture of isomers) | – | – | – | – | – | – | – | – | Active | Active | –
CC(Cl)CCC[C@@H](C)[C@H]1CC[C@H]2[C@@H]3CCC4=CC(=O)CC[C@]4(C)[C@H]3CC[C@]12C (mixture of isomers) | – | – | – | – | – | – | – | – | Active | Active | –
CCC(C)CCC[C@@H](C)[C@H]1CC[C@H]2[C@@H]3CCC4=CC(=O)CC[C@]4(C)[C@H]3CC[C@]12C (mixture of isomers) | – | – | – | – | – | – | – | – | Active | Active | –
CC(C)CCC[C@@H](C)[C@H]1CC[C@H]2[C@@H]3CCC4=CC(=O)CC[C@]4(C)[C@H]3CC[C@]12C [4-CHOLESTEN 3-ONE] | Active | Active | Active | – | – | – | – | – | Active | Active | –
CC(C)CCC[C@@H](C)[C@H]1CC[C@H]2[C@@H]3CC=C4C[C@@H](O)CC[C@]4(C)[C@H]3CC[C@]12C [CHOLESTEROL] | Active | Active | Active | 0.025 | 0.467 | 0.278 | – | – | – | – | –
CC(C)CCC[C@@H](C)[C@H]1CC[C@H]2[C@@H]3CC[C@@H]4C[C@@H](O)CC[C@]4(C)[C@H]3CC[C@]12C [COPROSTANOL] | Active | Active | Active | 0.0172 | 0.2373 | 0.12 | 50.9 | 43.1 | – | – | Activity [7]: 68.4%
CC(C)=CCC[C@@H](C)[C@H]1CC[C@H]2[C@@H]3CC=C4C[C@@H](O)CC[C@]4(C)[C@H]3CC[C@]12C [DESMOSTEROL] | Active | Active | Active | 0.0228 | 0.2215 | 0.115 | 47.5 | 41.4 | – | – | Activity [7]: 91.2%
CC(C)=CCC[C@@H](C)[C@H]1CC[C@@]2(C)C3=C(CC[C@]12C)[C@@]1(C)CC[C@H](O)C(C)(C)[C@@H]1CC3 [LANOSTEROL] | Active | Active | Active | – | 0.1728 | 0.368 | 37 | 132 | – | – | –

Source: ChEMBL document CHEMBL2046332, “Substrate analog studies of the ω-regiospecificity of Mycobacterium tuberculosis cholesterol metabolizing cytochrome P450 enzymes CYP124A1, CYP125A1 and CYP142A1” (Bioorg Med Chem, 2012)
